# FAK inh = FAK (human) kinase inhibition | Q05397 | biochemical FAK kinase activity assay | inhibition, %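 (tested at 7 µM)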 | 97,000 compounds, 0.84% hits; in the data active = inhibition above about 19%;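 note: 0% = DMSO and 100% = reference compound high control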
# Cav3 T inh = blocks human Cav3.2 T-type calcium channel | 100,000 compounds, 4% hits | Cav3.2-expressing cells, Fluo-4 calcium fluorescence FDSS; active compounds read low | B-score at 10 µM;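 active = single-dose well whose peak fluorescence ratio is a statistical outlier from its plate by either plate-standardised score or position-corrected B-score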
# Rev-RRE block = disrupts HIV-1 Rev binding to RRE RNA; inhibition, % at 8 µM; 97,000 compounds, 0.79% hits; Rev peptide-RRE RNA binding, FRET;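 active = inhibition above the screen-wide mean plus 3 SD, cut at about 35% in these data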;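 note: 0% = median DMSO wells and 100% = median Neomycin B control wells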
# Target sequence (P05866 whole entry, looked up): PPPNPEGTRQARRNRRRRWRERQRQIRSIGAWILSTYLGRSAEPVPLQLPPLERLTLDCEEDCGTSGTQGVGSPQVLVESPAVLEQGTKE
#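 Test system – labelled RRE RNA duplex and labelled Rev peptide · Signal – fluorescein-to-Cy5 FRET, 480 nm excitation · Evaluation – % inhibition of FRET ratio versus controls · Benchmarks – DMSO low control, neomycin B high control · Incubation – 5 min RNA-compound premix plus 15 min binding step, 25 °C · Medium – HEPES pH 7.5 salt buffer with EDTA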
# PLK1 PBD inh = inhibitors of human Plk1 polo box domain binding. P53350. Plk1 PBD phosphopeptide binding, fluorescence polarization. inhibition, %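 (tested at about 20 µM)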. 97,000 compounds, 0.13% hits. AID 693; in the data active = inhibition above about 34%, passing the limit was not always enough
# PLK1 inh = inhibitors of human PLK1 kinase; P53350; recombinant PLK1 kinase, TR-FRET peptide phosphorylation; inhibition, % at 10 µM; 97,000 compounds, 0.53% hits;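 active = inhibition of 50% or more in the single-concentration screen; inactive = inhibition below 50%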;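 note: 0% = DMSO max control and 100% = H-89 dihydrochloride min control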
# Pyk2 oligo antag = antagonists of human Pyk2 oligomerization | 99,000 compounds, 0.83% hits | z-score (the deposit names both 25 µM and 10 µM) | Q293 cells, Pyk2 FERM NanoBiT luminescence; active compounds read low | Q14289;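 active = Z-score of -3 or lower, scaled per plate to the spread of control and sample wells; inactive = z-score above -3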;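 note: negative z-score means lost luminescence so less FERM oligomerization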
# * hit, by the source's call; . = no result given; [ ] = dose if it differs, or a comment. The list is not random: actives were taken first. Their share in the collection is about 5.8%.
SMILES,FAK inh,Cav3 T inh,Rev-RRE block,PLK1 PBD inh,PLK1 inh,Pyk2 oligo antag
O=C(Nc1ccc2c(c1)OCO2)N1CCN(c2ncc(C(F)(F)F)cc2Cl)CC1,0,-6.6*,13,7,-13,-0.68
O=C(CN1CCN(c2ccccn2)CC1)Nc1cc(C(F)(F)F)ccc1Cl,1,0.15,8,10,-7,0.03
Cc1ccc(S(=O)(=O)CCSc2nc(C)cc(C(F)(F)F)c2C#N)cc1,2,-1.4,64*,8,-12,-0.59
O=C(NCc1ccc(C(F)(F)F)cc1)C12CN(Cc3ccccc3)CC1C(c1cccc([N+](=O)[O-])c1)=NO2 (stereo unspecified),1,-3.2*,10,33,-5,.
Nc1nnc(COc2ccccc2)s1,-1,0.12,10,12,-10,0.3
Cc1ccc(C(C(=O)NC2CCCC2)N(Cc2ccc3c(c2)OCO3)C(=O)Cc2cccs2)cc1 (stereo unspecified),1,-0.23,2,-10,-6,-1.8
O=C(c1cc2ccccc2c(=O)o1)N1CCc2ccccc2C1,2,.,1,-10,-9,-0.12
N#CC1=C2SCC(O)(c3ccccc3)N2C(=O)CC1c1ccccc1F (stereo unspecified),1,-3.7,1,4,-8,-3*
Cc1ccc(C)c(N(CC(=O)NC2CCCC2)C(=O)c2cc3cc4cc(C)ccc4nc3s2)c1,4,-1.6,18,2,-9,1.4
CCn1c(SCC(=O)Nc2nc(-c3ccc(C)cc3)cs2)nnc1-c1ccccc1,1,-1.8,3,4,2,-2.4
COc1cccc(CNC(=O)C2CCN(Cc3cnn(-c4ccccc4)c3-n3cccc3)CC2)c1,4,-4.6*,2,-12,-3,0.24
CCC1S/C(=C(\C#N)C(=O)NCc2ccco2)N(c2ccc(F)cc2)C1=O (stereo unspecified),-3,1.7,2,17,16,0.21
O=C(C1CC1)N1CCc2cc(S(=O)(=O)NCC3COc4ccccc4O3)ccc21 (stereo unspecified),-2,-3,7,-14,-6,1.3
CCc1cccc(NC(=O)Cc2cn(C)c3ccccc23)c1,-2,-7.7*,5,12,3,-1.2
COc1ccc(-c2nnc(Nc3nc4c(OC)cccc4s3)o2)c(OC)c1,.,0.71,.,.,.,-1.3
Cc1ccc(-c2c3c(=O)n(C)c(=O)n(C)c3c3nnc4ccccc4n23)cc1,0,.,23,-2,-12,.
COc1ccccc1NS(=O)(=O)c1ccc2c(c1)n(C)c(=O)n2C,-1,0.58,1,-3,-10,-0.2
CC(=O)[C@@H]1[C@@H]2C(=O)N(Cc3ccccc3)C(=O)[C@@H]2C2c3ccccc3C=CN21 (stereo partly specified),12,-1.8,64*,-28,-9,-0.13
COc1ccc(CNC(=O)C(c2ccco2)N(Cc2cccs2)C(=O)Cc2cccs2)cc1 (stereo unspecified),-1,-0.2,9,19,-2,-1.8
COc1ccc(CN(C(=O)CSc2nnc(-c3ccc(F)cc3)o2)c2ccc(F)cc2)cc1,.,-6.5*,.,.,.,-2.1
Cc1ccc2nc(-c3ccc(SCC(=O)O)nc3)[nH]c2c1,-7,0.12,2,-10,1,1
Cc1[nH]nc(-c2ccc(O)c(C)c2O)c1Oc1ccccc1,1,-4.8,1,8,3,-3.4*
CCn1ncc(CNC(=O)C2(C)CC2(Cl)Cl)c1C (stereo unspecified),.,.,.,.,.,0.52
Cc1ccc(NC(=O)CSC(N)=O)cc1Cl,0,-6.3*,14,-29,-10,0.21
COC(=O)c1ccc(OC)c(CSc2nnc(COc3ccccc3)o2)c1,6,-4,15,-36,-2,-2.1
SMILES,FAK inh,Cav3 T inh,Rev-RRE block,PLK1 PBD inh,PLK1 inh,Pyk2 oligo antag
COc1ccc(-n2c(Cc3cccn3C)nnc2SCC(=O)Nc2ccccc2)cc1,-9,-13*,0,-27,-2,.
O=C(Cn1cnc2ccccc2c1=O)N(Cc1ccco1)c1ccc(O)cc1,-3,0.41,6,9,-2,-1.7
COc1ccc(Cn2nnnc2C(c2cccs2)N2CCCCCC2)cc1 (stereo unspecified),-6,-4.1*,5,12,1,-1.3
O=C(NNC1=C(C(=O)C(F)(F)F)CCC1)c1ccc(Cl)cc1,-11,-2.4,-2,-4,-18,0.32
CCO/N=C(\C)c1c(O)c(CC)c(-c2ccccc2)n(-c2ccccc2)c1=O,4,-3.9*,0,14,-13,0.19
CN(C)C=Nc1ncc2c3ccccc3n(CCN(C)C)c2c1C#N,18,1.7,6,1,45,-1.2
O=c1[nH]c(=O)n(C2CCCO2)cc1Br (stereo unspecified),1,-0.59,11,1,-8,0.84
CCOC(=O)C1CCCN(c2c(Nc3cccc(C)c3)c(=O)c2=O)C1 (stereo unspecified),-1,2.7,-1,-5,61*,.
COc1ccc(NC(=O)Cn2nnc(-c3ccccc3NC(=O)c3ccco3)n2)cc1,4,0.018,0,-32,-9,-1.3
COCCNc1nc(SCc2ccccc2)nc2sc3c(c12)CCC3,-4,-4.5*,1,-27,-3,-0.44
Cc1cccc(C)c1OCC(=O)Nc1cccc(NC(=O)c2ccco2)c1,-1,-4.8*,7,13,-6,-0.26
Cc1ccc(-n2c(Cc3cccn3C)nnc2SCC(=O)Nc2nnc(C)s2)cc1,-4,-0.53,4,-23,-7,-0.01
CCc1nc2ccccc2c(=O)n1NC(=O)c1c(O)c2cccc3c2n(c1=O)CCC3,-3,-6.1*,4,-33,-9,1.2
O=C(CSc1nnc(NC(=O)c2ccc(S(=O)(=O)N3CCOCC3)cc2)s1)Nc1ccccc1C(F)(F)F,.,.,.,.,.,-1
Cc1cc(C)cc(C(=O)N2CC(C)OC(C)C2)c1 (stereo unspecified),-1,0.64,5,-14,-5,0.25
Cc1cc(NC(=O)CCC(=O)N(Cc2cccs2)C(C(=O)NC2CCCC2)c2cccnc2)no1 (stereo unspecified),3,1.7,1,19,-8,-0.25
COc1ccccc1NC(=O)Cn1cncc1-c1ccc([N+](=O)[O-])cc1,3,.,7,27,-12,0.28
Cc1nn(C)cc1CNC(=O)Nc1cccc(Cl)c1,2,2.8,1,7,3,0.14
COc1cccc(N2CC(C(=O)Nc3ccc(C(=O)OC(C)C)cc3)CC2=O)c1 (stereo unspecified),-1,-4.6*,13,22,-8,-0.64
COc1ccc(OC)c(NC(=S)NCCC(c2ccccc2)c2ccccc2)c1,3,-7.8*,-1,-18,-4,-1.1
N/C(Cc1ccc(Cl)cc1)=N\OC(=O)C1CCCCC1,.,.,.,.,.,-0.37
c1ccc2sc(N3CN(CCN4CCOCC4)CN(c4nc5ccccc5s4)C3)nc2c1,.,-5.7*,.,.,.,-0.03

# Screening results: PubChem, several laboratories
